Consider 2 compounds from ChEMBL document CHEMBL3596186, “Synthesis and biological evaluation of diarylthiazole derivatives as antimitotic and antivascular agents with potent antitumor activity” (Bioorg Med Chem, 2015).

For series [1], the system named is NCI-H1975. As to the kind of experiment: Resistance ratio, ratio of IC50 for human gefitinib-resistant NCI-H1975 cells to IC50 for human HCC827 cells. It counts as functional.
Series [2] has as its system A549. As to the kind of experiment: Antiproliferative activity against human taxol-resistant A549 cells after 48 hrs by MTT assay. Type of series: functional, cell-based. The following applies: A549, 48 h. Put shortly: (§1)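 MCF-7/ADR (doxorubicin-resistant) and A549/T (taxol-resistant) cells in RPMI-1640 with 10% FBS and penicillin/streptomycin. Log-phase cells at 40,000-50,000 cells/mL exposed to graded concentrations for 48 h. MTT 3 h, DMSO solubilization, absorbance 570 nm. IC50 from percent growth versus untreated control; mean ± SEM of ≥3 independent experiments.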

Series [3] concerns A549. As to the kind of experiment: Antiproliferative activity against human A549 cells after 48 hrs by MTT assay. To be noted: A549, 48 h. It counts as functional, cell-based. The gist of the method: (§2)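 HCT116, HepG2, SMMC-7721, SK-OV-3 and A2780s grown in DMEM; A549 and MCF-7 in RPMI-1640; all with 10% FBS and penicillin/streptomycin at 37 °C, 5% CO2. Log-phase cells at 40,000-50,000 cells/mL treated with graded concentrations for 48 h. MTT 3 h, DMSO solubilization, A570. IC50 from percent growth versus untreated control; mean ± SEM of ≥3 independent dose-response experiments.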

For series [4], the system named is A549. As to the kind of experiment: Resistance ratio, ratio of IC50 for human taxol-resistant A549 cells to IC50 for human A549 cells. Type of series: functional. Put shortly:
(§3)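 MTT assay: log-phase cells at 40,000-50,000 cells/mL in RPMI-1640 with 10% FBS, exposed to graded concentrations for 48 h, then MTT 3 h, DMSO solubilization, absorbance at 570 nm. IC50 from growth versus untreated control, at least three independent experiments. Ratio = resistant-line IC50 / parental-line IC50.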

Series [5] relates to NCI-H1975. The series can be described thus: Antiproliferative activity against human gefitinib-resistant NCI-H1975 cells after 48 hrs by MTT assay. The following applies: NCI-H1975, 48 h. Type of series: functional, cell-based.
A short description of series [6]: Inhibition of pig microtubule polymerization after 30 mins by turbidimetric assay. More on the design: species or system Sus scrofa. The gist of the method:
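Porcine-brain MAP-rich tubulin at 3 mg/mL preincubated 30 min at 4 °C in 0.1 M PIPES pH 6.9, 2 mM MgCl2, 0.5 mM EGTA. Compounds added 2 min before the run, then 1 mM GTP. Turbidity followed kinetically at 340 nm at 37 °C; assembly IC50 derived by Hamel's method.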

Series [7] relates to MCF7. As to the kind of experiment: Antiproliferative activity against human MCF7 cells after 48 hrs by MTT assay. It counts as functional, cell-based. To be noted: MCF7, 48 h. The gist of the method: as §2
A short description of series [8]: Antiproliferative activity against human doxorubicin-resistant MCF7 cells after 48 hrs by MTT assay. Type of series: functional, cell-based. To be noted: MCF7, 48 h. The gist of the method: as §1
The nature of series [9]: Antiproliferative activity against human HCC827 cells after 48 hrs by MTT assay. Type of series: functional, cell-based. To be noted: HCC827, 48 h.
Series [10] has as its system SK-OV-3. As to the kind of experiment: Antiproliferative activity against human SKOV3 cells after 48 hrs by MTT assay. It counts as functional, cell-based. The following applies: SK-OV-3, 48 h. The gist of the method:
as §2

Series [11] relates to HepG2. The series can be described thus: Antiproliferative activity against human HepG2 cells after 48 hrs by MTT assay. It counts as functional, cell-based. To be noted: HepG2, 48 h. Put shortly: as §2
Series [12] can be described thus: Antiproliferative activity against human […] cells after 48 hrs by MTT assay. It counts as functional, cell-based. Put shortly:
as §2

Series [13] is described as follows: Antiproliferative activity against human A2780S cells after 48 hrs by MTT assay. It counts as functional, cell-based. To be noted: A2780, 48 h. The gist of the method: as §2
For series [14], the system named is HCT-116. As to the kind of experiment: Antiproliferative activity against human HCT116 cells after 48 hrs by MTT assay. It counts as functional, cell-based. The following applies: HCT-116, 48 h. Put shortly: as §2
The target of series [15] is Tubulin (Homo sapiens) (UniProt P68371+Q9H4B7+P0DPH7+P68366+Q13509+Q71U36+P04350+Q3ZCM7+P07437+P68363+Q9BQE3+Q6PEY2+Q13885+Q9BVA1+Q9BUF5). As to the kind of experiment: Binding affinity to tubulin in human HepG2 cells at 5 uM after 4 hrs by EBI competition assay. Type of series: cell-based. The gist of the method: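 HepG2 cells seeded at 500,000 cells/well, allowed to adhere, then treated with compound for 4 h. EBI added at 100 µM for 1.5 h. Cell extracts (about 20 µg protein) run on 10% SDS-PAGE, blotted to PVDF, probed with anti-β-tubulin, detected by ECL with GAPDH as loading control. Read-out is loss of the faster-migrating β-tubulin–EBI adduct band.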

The subject of series [16] is MCF7. As to the kind of experiment: Resistance ratio, ratio of IC50 for human doxorubicin-resistant MCF7 cells to IC50 for human MCF7 cells. Type of series: functional. Put shortly:
as §3

The test system of series [17] is Mus musculus. As to the kind of experiment: Toxicity in Balb/c athymic nude mouse xenografted with human HCT116 cells assessed as loss in body weight at 10 mg/kg, ip administered daily. Type of series: organism-based, HCT-116. To be noted: in vivo. The gist of the method:
(§4)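 Female Balb/C athymic nude mice, 5-6 weeks old, bearing s.c. right-flank xenografts (cells in HBSS). Once tumors averaged 100 mm3, animals were randomized into groups of 6 and dosed i.p. once daily. Body weight was recorded every two days during treatment.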

In series [18] the test system is Mus musculus. As to the kind of experiment: Toxicity in Balb/c athymic nude mouse xenografted with human SKOV3 cells assessed as loss in body weight at 10 mg/kg, ip administered daily. Type of series: organism-based, SK-OV-3. The following applies: in vivo. The gist of the method: as §4
Series [19] deals with HCT-116. The series can be described thus: Antitumor activity against human HCT116 cells xenografted in Balb/c athymic nude mouse assessed as tumor growth inhibition at 10 mg/kg, ip administered daily after 42 days. It counts as functional. The following applies: HCT-116, ip, 1008 h, read-out: TGI. The gist of the method:
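Female Balb/C athymic nude mice, 5-6 weeks old, given s.c. tumor cells in HBSS into the right flank. Once tumors averaged 100 mm3, animals were randomized into groups of 6 and given daily i.p. injections. Tumor volume (π/6 × length × width²) was measured every two days. Inhibition = (1 − treated/control tumor weight) × 100%, taken at day 42.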

Activity calls are given as the source filed them. The rule behind the calls is not given here.

With `CCNC(=O)Nc1nc(-c2ccc(OCC)cc2)c(-c2cc(OC)c(OC)c(OC)c2)s1`, the figures for the “Ratio IC50” value in series [1], in series [4] and in [16] were 0.35, 0.64 and 1.7, respectively. The IC50 was 0.14 µM in series [2]; 0.103 µM in series [3]; 0.22 µM in series [5]; 3.9 µM in series [6]; 0.417 µM in [7]; 0.727 µM in [8]. For the same compound, the half-inhibitory concentration (IC50) turned out to be 0.623 µM in series [9]; 0.0292 µM in series [10]; 0.0307 µM in series [11]; 0.0106 µM in [12]; 0.0013 µM in series [13]; 0.0221 µM in [14]. For the same compound, in [15], the result was inactive.

As for `O=c1[nH]cc(F)c(=O)[nH]1` [FLUOROURACIL], the Activity entry in series [17] and in series [18] was “Toxic” each time. Further, the inhibition in vivo at 10 mg/kg in series [19] came out at 37.3%.
